Test results published in ChEMBL document CHEMBL1154137, “Monodictyochromes A and B, dimeric xanthone derivatives from the marine algicolous fungus Monodictys putredinis” (J Nat Prod, 2008).
Calls of active or inactive are those of the source. The rule behind the calls is not given here.

Assays:
[1] = Antioxidant activity assessed as AAPH radical scavenging activity; type: functional
Method in brief: (§1)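 Oxygen radical absorbance capacity (ORAC) assay. AAPH generates peroxyl radicals, and trolox, the water-soluble vitamin E analogue, serves as reference. Compounds tested at 1 µM.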

[2] = target: Prostaglandin G/H synthase 1 (Homo sapiens) (UniProt P23219); experiment: Inhibition of COX1 at 100 uM
Prostaglandin G/H synthase 1 (Homo sapiens), sequence (P23219 whole entry): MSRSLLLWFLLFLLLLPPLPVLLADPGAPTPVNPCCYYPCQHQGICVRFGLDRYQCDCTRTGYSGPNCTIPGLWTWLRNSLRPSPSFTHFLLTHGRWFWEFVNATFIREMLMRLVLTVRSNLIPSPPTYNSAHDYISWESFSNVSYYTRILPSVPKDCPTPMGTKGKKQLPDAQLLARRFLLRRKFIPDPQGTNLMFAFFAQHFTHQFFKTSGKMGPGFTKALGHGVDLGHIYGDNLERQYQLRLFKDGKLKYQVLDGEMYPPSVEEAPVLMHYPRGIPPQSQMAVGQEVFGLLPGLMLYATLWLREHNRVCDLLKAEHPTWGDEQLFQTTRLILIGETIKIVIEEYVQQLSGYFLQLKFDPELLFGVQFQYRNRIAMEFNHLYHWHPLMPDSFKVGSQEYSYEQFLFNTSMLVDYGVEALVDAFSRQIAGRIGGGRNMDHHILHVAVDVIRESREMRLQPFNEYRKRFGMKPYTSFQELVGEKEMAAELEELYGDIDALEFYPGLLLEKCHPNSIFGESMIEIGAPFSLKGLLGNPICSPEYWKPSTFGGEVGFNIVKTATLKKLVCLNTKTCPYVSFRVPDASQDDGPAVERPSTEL
Method in brief: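 COX-1 enzymatic activity used as a marker of tumour promotion. Compounds tested at 100 µM.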

Mycotypha microspora = experiment: Antifungal activity against Mycotypha microspora at 1 mg/ml by agar diffusion assay; type: functional, organism-based
Method in brief: (§2)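 Agar diffusion assay with test solution at 1 mg/mL. Organisms: bacteria Bacillus megaterium and Escherichia coli; fungi Microbotryum violaceum, Eurotium rubrum and Mycotypha microspora; green microalga Chlorella fusca.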

[3] = test system: Radical scavenging activity; experiment: Antioxidant activity assessed as DPPH radical scavenging activity up to 250 uM; type: functional
Aspergillus ruber = experiment: Antifungal activity against Eurotium rubrum at 1 mg/ml by agar diffusion assay; type: functional, organism-based; method in brief: as §2
[4] = Cytotoxicity against mouse Hepa-1c1c7 cells by MTT assay; type: cell-based
[5] = target: T1, Quinone oxidoreductase (Mus musculus) (UniProt P47199); experiment: Ratio of compound to sulforaphane level required to double NADPH-quinone reductase activity in mouse Hepa-1c1c7 cells; type: cell-based
T1 sequence (whole entry): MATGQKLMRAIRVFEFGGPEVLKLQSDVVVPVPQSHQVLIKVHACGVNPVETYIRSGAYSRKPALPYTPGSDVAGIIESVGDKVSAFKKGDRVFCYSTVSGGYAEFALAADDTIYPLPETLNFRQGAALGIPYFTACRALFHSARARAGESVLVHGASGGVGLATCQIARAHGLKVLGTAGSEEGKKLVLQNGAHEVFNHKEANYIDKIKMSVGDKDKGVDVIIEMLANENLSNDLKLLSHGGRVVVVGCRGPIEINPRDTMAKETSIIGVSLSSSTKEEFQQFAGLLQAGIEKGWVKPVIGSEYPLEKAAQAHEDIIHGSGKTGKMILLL

Aromatase = target: T2, Aromatase (Homo sapiens, UniProt P11511); experiment: Inhibition of human recombinant aromatase; conditions: for Activity: human
T2 sequence (P11511 whole entry): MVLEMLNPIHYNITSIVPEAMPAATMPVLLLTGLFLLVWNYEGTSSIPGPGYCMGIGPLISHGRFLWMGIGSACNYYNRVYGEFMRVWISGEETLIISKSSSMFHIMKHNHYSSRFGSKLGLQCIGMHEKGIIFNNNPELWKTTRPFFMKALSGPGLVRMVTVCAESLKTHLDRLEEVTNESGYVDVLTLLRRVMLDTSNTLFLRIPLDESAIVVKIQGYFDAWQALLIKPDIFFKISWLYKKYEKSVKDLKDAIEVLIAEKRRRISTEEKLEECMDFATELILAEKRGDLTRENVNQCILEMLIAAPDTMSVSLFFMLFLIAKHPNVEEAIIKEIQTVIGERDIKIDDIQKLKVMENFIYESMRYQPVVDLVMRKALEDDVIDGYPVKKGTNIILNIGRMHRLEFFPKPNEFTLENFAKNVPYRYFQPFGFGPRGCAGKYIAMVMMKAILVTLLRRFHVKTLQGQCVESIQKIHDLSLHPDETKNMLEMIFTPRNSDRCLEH
Method in brief: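 Human recombinant CYP19 (aromatase) with O-benzylfluorescein benzyl ester (DBF) as substrate.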

[6] = Inhibition of CYP1A in beta-naphthoflavone-stimulated rat […] cells assessed as dealkylation of 3-cyano-7-ethoxycoumarin to 3-cyano-7-hydroxyciumarin; type: ADME, cell-based; conditions: for IC50: Rattus norvegicus; for Activity: rat
Method in brief: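 Rat hepatoma H4IIE cells induced with β-naphthoflavone, then homogenised. CYP1A activity measured as dealkylation of 3-cyano-7-ethoxycoumarin to fluorescent 3-cyano-7-hydroxycoumarin, over a dose range. α-Naphthoflavone serves as positive control. IC50 is given as mean ± SD, n = 3.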

[7] = Antioxidant activity assessed as superoxide anion radical scavenging activity up to 50 uM; type: functional
Method in brief: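 Superoxide anion radicals generated by xanthine oxidase oxidising hypoxanthine to uric acid. Scavenging tested at concentrations up to 50 µM.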

Escherichia coli = experiment: Antibacterial activity against Escherichia coli at 1 mg/ml by agar diffusion assay; type: functional, organism-based; method in brief: as §2
Microbotryum violaceum = experiment: Antifungal activity against Microbotryum violaceum at 1 mg/ml by agar diffusion assay; type: functional, organism-based; method in brief: as §2
[8] = Antioxidant activity assessed as AAPH radical scavenging activity at 1 uM; type: functional; method in brief: as §1
Priestia megaterium = experiment: Antibacterial activity against Bacillus megaterium at 1 mg/ml by agar diffusion assay; type: functional, organism-based; method in brief: as §2
[Chlorella] fusca = Antialgal activity against Chlorella fusca at 1 mg/ml by agar diffusion assay; type: functional, organism-based; conditions: Scenedesmus fuscus; method in brief: as §2

Row | Compound | Activity [1] | inhibition [2] | Activity (Mycotypha microspora) | Activity [3] | Activity (Aspergillus ruber) | IC50 [4] | Ratio [5] | IC50 (Aromatase) | Activity (Aromatase) | IC50 [6] | Activity [6] | Activity [7] | Activity (Escherichia coli) | Activity (Microbotryum violaceum) | Activity [8] | Activity (Priestia megaterium) | Activity ([Chlorella] fusca)
1 | Cc1c(C)c2c(c(C)c1O)CCC(C)(C(=O)O)O2 (stereo not drawn) | Active |  |  |  |  |  |  |  |  |  |  |  |  |  |  |  | 
2 | Cc1cc(O)c2c(c1-c1ccc3c(c1O)C(=O)C[C@](C)([C@@H]1OC(=O)C[C@@H]1C)O3)O[C@](C)([C@@H]1OC(=O)C[C@H]1O)CC2=O [MONODICTYOCHROMONE A] |  | < 50% | inactive | inactive | inactive | > 50 µM | 100 | 24.4 µM | Dose-dependent effect | 5.3 µM | Dose-dependent effect | inactive | inactive | inactive | Active | inactive | inactive
3 | Cc1cc2c(c(O)c1-c1ccc3c(c1O)C(=O)C[C@](C)([C@@H]1OC(=O)C[C@@H]1C)O3)C(=O)C[C@@](C)([C@@H]1OC(=O)C[C@H]1O)O2 [MONODICTYOCHROMONE B] |  | < 50% | inactive | inactive | inactive | > 50 µM | 100 | 16.5 µM | Dose-dependent effect | 7.5 µM | Dose-dependent effect | inactive | inactive | inactive | Active | inactive | inactive
